Most compounds without a hit are left out; they make up all but 29% or so of the library.
Ecoli WT expand – growth inhibitors of E. coli BW25113 wild type; OD600 absorbance; growth inhibition, % at 100 µM; hit rate 0.15% among 98,000;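 active = growth inhibition above about 50% at one test dose, limit read from the data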;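 note: growth measured after 20 h incubation at 37 °C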
tolC growth inh – growth inhibitors of E. coli BW25113 tolC mutant; hit rate 2.2% among 65,000; growth inhibition, % at 10 µM (by protocol); OD615;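 active = growth inhibition at or above a cutoff equal to the mean over every tested compound plus 3 SD, cut at about 60% in these data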;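 note: growth measured after 20 h incubation at 37 °C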
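Test system: E. coli BW25113 ΔtolC::kan bacteria; incubation: 37 °C, 20 h exposure; medium: LB broth supplemented with 50 µg/mL kanamycin; read-out basis: percent growth inhibition; signal: A615 absorbance measurement; compound: 10 µM final, single dose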
CYP2C9 inhib – human CYP2C9 inhibition | P11712 | CYP2C9 Supersomes, luciferin-H conversion, luminescence | inhibition, % at 5 µM | hit rate 20% among 96,000;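 active = blocking of liver enzyme CYP2C9 beyond about 50% at 5 µM, limit read from the data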
Target sequence (P11712 whole entry, looked up): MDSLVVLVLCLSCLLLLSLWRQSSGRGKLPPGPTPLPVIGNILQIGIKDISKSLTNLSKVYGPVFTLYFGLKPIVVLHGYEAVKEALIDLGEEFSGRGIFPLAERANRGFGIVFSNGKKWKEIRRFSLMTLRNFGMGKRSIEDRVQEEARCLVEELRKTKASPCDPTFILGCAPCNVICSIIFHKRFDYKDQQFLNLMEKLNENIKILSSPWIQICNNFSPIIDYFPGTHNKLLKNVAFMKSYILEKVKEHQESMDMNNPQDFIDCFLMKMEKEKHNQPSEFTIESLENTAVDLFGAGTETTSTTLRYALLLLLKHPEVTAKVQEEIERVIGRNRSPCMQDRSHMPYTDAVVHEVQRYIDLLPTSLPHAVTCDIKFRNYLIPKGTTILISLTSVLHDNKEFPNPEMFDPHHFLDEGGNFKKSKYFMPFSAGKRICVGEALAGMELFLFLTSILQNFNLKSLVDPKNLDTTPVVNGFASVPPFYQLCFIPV
CYP2C19 inhib – human CYP2C19 inhibition. P33261. CYP2C19 Supersomes, luciferin-H EGE luminescence, 30 min. inhibition, % at 5 µM. hit rate 21% among 96,000. AID 778;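 active = CYP2C19 inhibition above a set limit at 5 µM in the primary screen, cut at about 50% in these data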
CYP2C19 activ – activators of human cytochrome P450 2C19; recombinant CYP2C19, luciferin-H EGE luminescence; stronger effect = higher value; 0 = fully inhibited enzyme, 1 = untreated enzyme; activation factor at 5 µM; 96,000 tested, under 10 active; AID 1025;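 active = activation factor of at least 2 at 5 µM in the primary screen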
CYP2C9 act – activators of human CYP2C9; P11712; recombinant CYP2C9, luciferin-H conversion, luminescence; stronger effect = higher value; factor 1 = untreated enzyme, 0 = blocked; activation factor at 5 µM; hit rate 1.4% among 96,000; AID 1024;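 active = activation factor of 2 or more for CYP2C9 at a 5 µM dose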
Each line names hits and unclear results; the compound was inactive in the other large screens.

Cc1c(Cl)cccc1-n1c(SCC(=O)NCc2cccs2)nnc1-c1ccncc1	CYP2C9 inhib 77, CYP2C19 inhib 97 (no result: tolC growth inh)
CCCn1c(N)c(C(=O)COC(=O)c2c(C)noc2C)c(=O)n(C)c1=O	CYP2C9 inhib 51
O=C(CCSc1nc2cc(Cl)ccc2o1)N1CCOCC1	none
Cn1c(=O)oc2cc(S(=O)(=O)NCCC(=O)N3CCc4ccccc43)ccc21	none
O=C(CSC1CC(=O)N(CC(c2ccccc2)c2ccccc2)C1=O)Nc1ccc(Cl)cc1 (stereo not given)	CYP2C9 inhib 85, CYP2C19 inhib 53 (no result: tolC growth inh)
CC1CCN(CC(=O)n2c3c(c4ccccc42)CCCC3)CC1	CYP2C19 inhib 68 (no result: tolC growth inh)
CC1CC(NC(=O)CCn2c(=O)oc3ccccc32)CC(C)(C)C1 (stereo not given)	none
O=C(O)CCC(=O)c1ccc2c(c1)OCCO2	none
Cc1ccc(C(C)C)c(OCCNC(=O)c2cncc(Br)c2)c1	CYP2C9 inhib 63, CYP2C19 inhib 72 (no result: tolC growth inh)
CCC(CC)C(=O)N(CCc1ccc(OC)cc1)Cc1nc2ccccc2c(=O)[nH]1	none (no result: tolC growth inh)
CCC(C)NC(=O)CSc1nc2ccccc2c(=O)n1Cc1ccc(OC)cc1 (stereo not given)	CYP2C19 inhib 85 (no result: tolC growth inh)
CCn1c(=O)cc(C(=O)OC)sc1=Nc1ccc(F)c(F)c1	CYP2C9 inhib 75, CYP2C19 inhib 98
O=C1C(Cl)=C(N2CCOCC2)C(=O)N1c1cccc(Cl)c1	CYP2C19 inhib 85.2
O=S(=O)(NC1=NCCC1)c1ccc(F)cc1	none (no result: tolC growth inh)
CC(C)CNC(=O)c1ccccc1Oc1ccccc1	CYP2C19 inhib 75 (no result: tolC growth inh)
N#Cc1c(SCC(=O)O)nc(N2CCCCC2)c2c1CCCC2	none
Cc1ccc(OCCN2C(=O)c3ccccc3C2=O)cc1	CYP2C19 inhib 81 (no result: tolC growth inh)
CCn1c(SCC(=O)Nc2cc(F)ccc2C)nnc1-c1ccccc1O	CYP2C9 inhib 80.7, CYP2C19 inhib 94.6
Cc1ccc2c(c1)cc(CN(Cc1cccnc1)C(=O)NCc1ccccc1)c1nnnn12	CYP2C9 inhib 65, CYP2C19 inhib 90 (no result: tolC growth inh)
CN(Cc1c(F)cccc1Cl)c1nnnn1-c1ccccc1	CYP2C19 inhib 100
O=C(Cn1nc(-c2ccccc2)c2ccccc2c1=O)NCCN1CCOCC1	none
Cc1sc2nc(C3CC3)nc(SCC(=O)N3c4ccccc4CC3C)c2c1C (stereo not given)	CYP2C9 inhib 99, CYP2C19 inhib 65 (no result: tolC growth inh)
O=S(=O)(Nc1cccnc1)c1ccc(Cl)cc1	CYP2C9 inhib 85, CYP2C19 inhib 85 (no result: tolC growth inh)
OCc1ccccc1CNCc1ccccc1	CYP2C19 inhib 62.0
Cc1ccc(NC(=O)C2CCN(S(=O)(=O)c3c(C)[nH]c(=O)[nH]c3=O)CC2)cc1	none (no result: tolC growth inh)
O=C(O)CSC1CC(=O)N(c2ccc(Cl)cc2)C1=O (stereo not given)	none (no result: Ecoli WT expand)
COc1ccc(OC)c(NC(=O)CN(c2ccc(C(C)C)cc2)S(=O)(=O)c2c(C)noc2C)c1	CYP2C9 inhib 94.0, CYP2C19 inhib 74.8
CCCC(c1nnnn1CCc1ccccc1)N1CCN(C(=O)c2ccco2)CC1 (stereo not given)	none
CCOC(=O)C(C(=O)OCC)N(C#N)c1nc(SC)nc(N(C)C)n1	none
Cc1ccc(Nc2nc(Nc3ccc(C)cc3)nc(SC3=NCCS3)n2)cc1	CYP2C9 inhib 86.0 (no result: tolC growth inh)
CN(C)c1nc(C(N)=O)nc(N2CCOCC2)n1	none (no result: tolC growth inh)
Cc1cc2cc(C(c3nnnn3C3CCCC3)N(Cc3cccnc3)Cc3ccco3)c(=O)[nH]c2cc1C (stereo not given)	CYP2C9 inhib 60.1, CYP2C19 inhib 60.4 (no result: tolC growth inh)
CC(C)Cc1ccc(C#N)c(SCC(N)=O)n1	CYP2C19 inhib 61
C=CCn1c(SCn2nnc3ccccc3c2=O)nnc1-c1ccc(Br)cc1	CYP2C9 inhib 75, CYP2C19 inhib 76
CN(C)C(=O)N1CCC(C(=O)NCC2CCCO2)CC1 (stereo not given)	none
O=C(OCCNC(=O)c1ccc2ccccc2n1)c1ccc(F)cc1	none (no result: tolC growth inh)
COC(=O)c1ccc(N2CCN(S(=O)(=O)c3ccccc3)CC2)c([N+](=O)[O-])c1	none (no result: tolC growth inh)
COc1ccc(C2=Nn3c(nnc3-c3ccncc3)SC2)cc1	CYP2C9 inhib 56 (no result: tolC growth inh)
Cc1ccc(C)c(S(=O)(=O)N2CCN(C(=O)Cn3c(C(F)(F)F)nc4ccccc43)CC2)c1	none (no result: tolC growth inh)
COc1ccc(CCNS(=O)(=O)c2cccc(F)c2)cc1OC	CYP2C9 inhib 50.6, CYP2C19 inhib 50.7
O=C(NC1CCCCCC1)C1CC(=O)N(Cc2ccccc2)C1 (stereo not given)	none
O=C(OCCN1C(=O)c2ccccc2C1=O)c1cc(=O)[nH]c2ccccc12	none
CCn1c(CSCc2ccc(C)cc2)nnc1SCC(=O)N1CCN(c2ccccc2)CC1	CYP2C9 inhib 77.6 (no result: tolC growth inh)
O=c1[nH]c(CSc2nnc(COc3ccccc3)n2-c2ccccc2)nc2ccccc12	CYP2C9 inhib 90, CYP2C19 inhib 85
CC(=O)c1c(C)nn(CCC(=O)O)c1C	none
CC(=O)c1cc2c(cc1NS(=O)(=O)c1ccc(C)cc1)OCCO2	none
CC(C)c1cc(C(=O)O)n(-c2ccccc2)n1	none (no result: tolC growth inh)
NS(=O)(=O)c1ccc(NC(=O)CSc2nnc(COc3ccccc3Cl)n2C2CC2)cc1	none (no result: tolC growth inh)
C=CCOC(=O)C(C#N)c1nc2ccccc2nc1N1CCN(Cc2ccccc2)CC1 (stereo not given)	tolC growth inh 100, CYP2C9 inhib 64, CYP2C19 inhib 57
CCCn1c2c(c(O)c(C(=O)Nc3ccc(C)cn3)c1=O)CCCC2	none (no result: Ecoli WT expand, CYP2C9 inhib, CYP2C19 inhib, CYP2C19 activ, CYP2C9 act)
CC(C)COc1ccc(CNC(=S)NCc2ccccc2)cc1	none (no result: tolC growth inh)
Cn1c(SCc2ccccc2)nnc1-c1cccs1	none
Cc1ccc(-c2csc(NC(=O)CSc3nc(C)cc(=O)[nH]3)n2)cc1	CYP2C9 inhib 82 (no result: tolC growth inh)
COc1cc(S(=O)(=O)NC2CCCC2)c(OC)cc1Cl	CYP2C19 inhib 98.6 (no result: tolC growth inh)
O=C(CN1C(=O)COc2ccccc21)Nc1ccc2c(c1)OCCO2	CYP2C19 inhib 57.1
COc1cccc(C(C(=O)Nc2ccc(F)cc2)N(C(=O)Cn2nnc3ccccc32)C2CC2)c1 (stereo not given)	none (no result: tolC growth inh)
Cc1cc(C(=O)OCC(=O)N2CCc3ccccc32)c(C)o1	none
O=C(O)c1ccccc1SCc1ccc2c(c1)OCO2	none
O=C(NCCC(c1ccccc1)c1ccccc1)c1ccc(Br)o1	CYP2C9 inhib 74.5, CYP2C19 inhib 66.7 (no result: tolC growth inh)
CS(=O)(=O)N(Cc1ccccc1)c1ccc(C(=O)NCc2cccnc2)cc1	CYP2C9 inhib 91, CYP2C19 inhib 91 (no result: tolC growth inh)
Cc1onc(-c2ccccc2Cl)c1C(=O)N1CCN(c2nc3ccccc3s2)CC1	CYP2C9 inhib 92, CYP2C19 inhib 96
CCCCOC(=O)Nc1ccc(N2CCOCC2)cc1	none (no result: Ecoli WT expand, CYP2C9 inhib, CYP2C19 inhib, CYP2C19 activ, CYP2C9 act)
